DNMT1 block: blocks human DNA methyltransferase DNMT1; P26358; DNMT1 molecular beacon, Hinp1I cleavage, fluorescence; inhibition (reported as % activation of signal), % at 10 µM; 0.83% of 360,000 active; AID 588458; in the data active = inhibition above about 50%
Rpn11 inh: Rpn11 (human) deubiquitinase inhibition. O00487. human 26S proteasome, Ub4-pepOG fluorescence polarization; 20S core pre-blocked with epoxomicin. inhibition, % at 20 µM. 0.59% of 360,000 active;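 active = inhibition at 20 µM, scaled to each plate's controls, above about 33%, limit read from the data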
Scp-1 inhibitor: Scp-1 (human) phosphatase inhibition | inhibition, % at 20 µM | 0.88% of 340,000 active | Recombinant Scp1, phosphopeptide, malachite green phosphate absorbance | Q9GZU7;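 active = inhibition above about 50% at 20 µM, limit read from the data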;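 also: plate controls were DMSO wells with enzyme for no effect and wells lacking enzyme for full effect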
Target sequence (Q9GZU7 76-261 limits assumed): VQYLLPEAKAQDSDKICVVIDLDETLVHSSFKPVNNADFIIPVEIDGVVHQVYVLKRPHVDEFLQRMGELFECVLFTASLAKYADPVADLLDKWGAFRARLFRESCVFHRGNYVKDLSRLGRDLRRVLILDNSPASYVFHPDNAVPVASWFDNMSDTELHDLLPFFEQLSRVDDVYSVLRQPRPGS
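Times: enzyme reaction 45 min at room temperature, colour 5 min, stabilisation 30 min. Material: SCP-1 catalytic fragment, aa 76-261. Medium: Acidic Tris acetate buffer with magnesium and detergent. Signal: colorimetric free-phosphate detection, absorbance 630 nm. Read-out basis: % inhibition of SCP-1 phosphate liberation. Reagent: Phosphorylated 17-residue peptide substrate.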
SUMO1-SIM PPI: SUMO1-SIM interaction modulation. P63165. SUMO1 binding to a labelled peptide, TR-FRET, 1 h. inhibition, % at 20 µM. 0.33% of 360,000 active; in the data active = inhibition above about 37%
Target sequence (P63165 whole entry, looked up): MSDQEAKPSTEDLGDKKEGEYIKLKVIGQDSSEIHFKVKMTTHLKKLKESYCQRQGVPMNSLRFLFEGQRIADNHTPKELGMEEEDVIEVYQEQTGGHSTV
STEP block: STEP (human) phosphatase inhibition. P54829. recombinant STEP, OMFP fluorogenic substrate, fluorescence. inhibition, % at 20 µM. 0.25% of 360,000 active. AID 588621;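 active = inhibition at 20 µM, scaled per plate between control wells, above about 37%, limit read from the data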;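 also: 0% = DMSO with enzyme and substrate and 100% = substrate only without enzyme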
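System: isolated STEP enzyme; schedule: 20 min enzyme reaction at room temperature, protected from light; medium: Bis-Tris buffer pH 6.0, 2.5 mM DTT, 0.005% Tween 20; signal: fluorescence, 480/540 nm; dosing: single compound dose of 20 µM, 1% DMSO final; also added: OMFP substrate, 25 µM final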
LMPTP inh: LMPTP (human) inhibition; inhibition, % at 20 µM; 0.22% of 360,000 active; recombinant LMPTP-A, OMFP fluorogenic substrate, fluorescence intensity;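 active = compounds that cut the enzyme signal by at least half of the control window in the single-dose screen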;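 also: plate controls were DMSO wells with enzyme plus substrate for no effect and substrate without enzyme for full effect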
Target sequence (P24666 whole entry, looked up): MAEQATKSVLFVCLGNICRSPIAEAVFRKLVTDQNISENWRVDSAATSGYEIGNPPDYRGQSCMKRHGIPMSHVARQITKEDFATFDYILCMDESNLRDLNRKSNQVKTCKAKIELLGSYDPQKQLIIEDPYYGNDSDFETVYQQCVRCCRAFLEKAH
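test system = LMPTP-A | amount = 0.625 nM LMPTP-A final | reagent = fluorogenic phosphatase substrate OMFP at 400 µM final | incubation = 50 min at room temperature | benchmarks = no-enzyme low control, uninhibited high control | medium = Bis-Tris pH 6.0, DTT, detergent | signal = fluorescence intensity of OMFP turnover product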
Beacon interf DR: shows spectral interference in the DNMT1 beacon assay; molecular beacon fluorescence, spectral interference counter-screen; shares compounds with DNMT1 block; 200 tested, under 10 active; IC50, µM; call rule not given here
DNMT1 confirm: confirmation of human DNMT1 inhibitors; shares compounds with DNMT1 block; DNMT1 molecular beacon HinP1I cleavage, fluorescence; inhibition, % at 10 µM; 8% of 2,300 active;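 active = average inhibition of at least 30% in the single-concentration confirmation test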
DNMT1 interf: beacon fluorescence artifact counter-screen. shares compounds with DNMT1 block. DNMT1 molecular beacon spectral interference counterscreen, fluorescence 485/520. activation (fluorescence interference), % at 10 µM. 1% of 2,300 active. AID 602387;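 active = activation of at least 30% at 10 µM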;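 also: DNMT1 catalytic domain with a HinP1I cleavage step and a FAM/dabcyl DNA beacon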
Starred values were filed as active, the others as inactive; · = no result shown. Compounds with a hit are over-represented: about 2.3% of the library has one in this group of screens.

SMILES	DNMT1 block	Rpn11 inh	Scp-1 inhibitor	SUMO1-SIM PPI	STEP block	LMPTP inh	DNMT1 confirm	DNMT1 interf	others
CC(C)CN(C(=O)CSc1nc2ccccc2o1)c1c(N)n(Cc2ccccc2)c(=O)[nH]c1=O	4.8	4.7	0.4	-0.9	4.6	0.1	·	·
N#Cc1ccc(CSc2nnc(NC(=O)CCc3nc4ccccc4c(=O)[nH]3)s2)cc1	67.8*	17.0	-3.9	8.3	1.1	0.6	-0.1	-4.6
COc1cccc2sc(Nc3nc(-c4ccncc4)cs3)nc12	-4.8	3.7	2.2	1.7	-0.1	-0.2	·	·
Cc1cc(C)n2nc(C(=O)OCC(=O)N3C(C)CCCC3C)nc2n1 (centres undefined)	2.2	-3.3	-3.4	3.0	-2.2	-0.7	·	·
COCCn1c(SCC(=O)Nc2ccc(F)cc2)nc2ccccc2c1=O	83.0*	-0.4	-9.9	-0.7	-0.6	-1.1	1.5	2.3
CN(Cc1nc2ccccc2c(=O)[nH]1)C(=O)c1cc(C2CC2)nn1-c1ccccc1	-2.9	-4.3	-7.2	-2.8	-3.3	-1.3	·	·
O=[N+]([O-])c1ccc(/C=N/N=C/c2ccc([N+](=O)[O-])o2)o1	15.4	-21.1	16.4	3.3	0.9	-0.2	·	·
COC(=O)CN1C(=O)[C@H]2[C@@H](c3ccc(C)o3)N3C(=O)CN(CCO)C(=O)[C@@]3(C)[C@H]2C1=O	103.3*	-7.6	-0.2	10.3	-2.0	-1.0	1.9	3.5
CCOC(=O)c1nc2cc3n(c(C)c-2c1C)C(C)C(C)=C3C (centres undefined)	-5.0	0.8	0.5	-9.0	-3.4	1.6	·	·
NC(=O)CC(NC(=O)Cc1ccc(Br)cc1)c1ccc(N2CCCCCCC2)c([N+](=O)[O-])c1 (centres undefined)	65.0*	-0.5	-3.0	0.4	1.9	-0.8	-1.1	1.9
O=C(O)c1ccc(-n2cccc2/C=N\NC(=O)c2cc3cc(Br)ccc3o2)cc1	101.8*	18.1	80.5*	83.5*	14.4	22.9	75.1*	-2.9	Beacon interf DR=>99
C[C@H](CO)N1C[C@H](C)[C@@H](CN(C)C(=O)NC2CCCCC2)Oc2c(NS(=O)(=O)c3cn(C)cn3)cccc2C1=O	8.1	4.2	1.9	3.3	-1.7	-0.8	·	·
Nc1nnc(SCC(=O)Nc2cccc(S(N)(=O)=O)c2)s1	91.7*	-7.3	4.8	-1.7	2.0	-0.4	3.5	3.5
Nc1ccc(Br)c2c1C(=O)c1ccccc1C2=O	·	·	-6.7	·	·	·	·	·
CCCCCCCC(=O)OCC(O)CO (centres undefined)	3.2	25.4	-9.0	-0.7	-3.9	0.2	·	·
O=C(COC(=O)/C=C/c1ccc(Br)o1)Nc1ccc2[nH]c(=O)[nH]c2c1	82.2*	40.2	·	104.0*	21.0	47.2	14.5	1.6
COc1ccc(-c2cc(=O)oc3cc(OCC(=O)NCC4CCC(C(=O)O)CC4)ccc23)cc1 (centres undefined)	-5.2	-2.2	12.2	-17.7	-2.6	-1.7	·	·
CCN(CCn1cccn1)C(=O)C1CCC(=O)N(CCN2CCOCC2)C1 (centres undefined)	0.1	1.9	-1.3	3.0	0.8	-2.0	·	·
CCc1nn(CC(=O)NCCCc2ccccc2)c(=O)c2cc3c(OC)cccc3n12	48.9	-8.4	-11.0	-2.6	-0.3	12.5	·	·
O=C(NC(=S)Nc1cc(S(=O)(=O)N2CCOCC2)ccc1N1CCOCC1)c1ccco1	60.2*	-4.5	-2.3	-1.4	-0.8	0.1	3.4	3.0
COc1ccc(C(C)NS(=O)(=O)Cc2ccccc2)cc1 (centres undefined)	4.7	3.4	-4.5	4.1	-5.5	-1.6	·	·
O=C(O)Cc1c[nH]c2cccc(O)c12	74.3*	-15.8	31.2	-2.4	3.0	3.9	36.5*	-1.7	Beacon interf DR=>99
Cc1cc(NC(=O)c2cc(-c3ccccn3)nc3c(Cl)cccc23)no1	58.2*	-1.7	45.1	2.0	1.0	3.6	0.4	0.3
CC[n+]1cccc(-c2nc3ccccc3s2)c1	1.9	-2.4	3.8	-21.4	-2.9	-1.0	·	·
